TRPML3 agonist: human TRPML3 channel agonists, primary screen, cell-based, HEK293 TRPML3-YFP, Fluo-8 calcium fluorescence, 3 µM; Mucolipin-3 (Homo sapiens), Q8TDD5; 100% = the carbachol control signal; activation, % at 3 µM; 220,000 tested, 0.29% active; AID 1448, 2008;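 active = activation above its plate's cutoff, the mean activation of the plate's test wells plus 3 SD, cut at about 12% in these data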;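 also: 0% = DMSO only wells and 100% = carbachol wells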
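Test system: HEK293 cells stably carrying human TRPML3-YFP; Doses: single dose, 3 µM final nominal compound, 0.3% DMSO final; Schedule: dye loading 1 h 37 °C then 30 min ambient, 125 s read; Technique: Fluo-8 calcium fluorescence; Benchmarks: high control carbachol 87 µM, low control DMSO.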
LANA-H2A inh: blockers of LANA interaction with H2A/H2B – biochemical, FP readout, HTS, primary screen. 320,000 tested, 0.6% active. cell-free LANA-H2A/H2B peptide, fluorescence polarization. inhibition, % (concentration not given with the values); in the data active = inhibition mostly above about 10%, no sharp cut-off; inactive = mostly below about 6.7%
TAAR1 antagonist: human TAAR1 antagonists, primary screen, Fluo-8 calcium fluorescence, CHO RD-HGA16 cells; inhibition, % at 3 µM; antagonist; Trace amine-associated receptor 1 (Homo sapiens), Q96RJ0; 360,000 tested, 1.5% active;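 active = inhibition above a per-plate cutoff, the mean inhibition of test compounds on that plate plus 3 SD, cut at about 49% in these data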;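 also: 0% = DMSO plus EC80 beta-PEA response and 100% = DMSO alone without agonist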
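Test system: hTAAR1-expressing CHO RD-HGA16 cells, Gα16-coupled; Probe or stimulus: EC80 β-phenethylamine stimulus; Compound dosing: single nominal final test compound concentration of 3 µM; Timing: 140 s kinetic read after compound, 140 s after agonist; Signal: Fluo-8 calcium-sensitive fluorescence; Measure: % inhibition of agonist calcium response; Controls: DMSO and EC80 PEA controls.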
TRPN1 ag: zebrafish TRPN1 channel agonists, primary screen, cell-based, HEK293, calcium fluorescence; transient receptor potential cation channel N1 (TRPN1/NompC), Danio rerio; HEK293 zebrafish TRPN1-YFP, Fluo-8 calcium fluorescence; 100% = response to 87 µM carbachol; activation, % at 3 µM; 220,000 tested, 0.18% active;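 active = activation above its plate's cutoff, the mean activation of test wells on that plate plus 3 SD, cut at about 19% in these data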;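 also: 0% = DMSO alone and 100% = 87 µM carbachol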
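System: zebrafish TRPN1-YFP in HEK293 cells / Dosing: 3 µM single point / Timing: dye loading 1 h at 37 °C, then 30 min room temperature / Signal: Fluo-8 calcium fluorescence, excitation 470-495 nm, emission 515-575 nm / Read-out basis: percent activation from peak over basal fluorescence ratio, control-normalized / Control set: high carbachol 87 µM, low DMSO alone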
TAAR1 agonist: human TAAR1 agonists, primary screen, Fluo-8 calcium fluorescence, CHO RD-HGA16 cells; 360,000 tested, 0.99% active; vehicle wells 0%, saturating PEA agonist 100%; activation, % at 3 µM; AID 624467, 2012; Trace amine-associated receptor 1 (Homo sapiens), Q96RJ0;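 active = activation above the mean activation of all test compounds in the run plus 3 SD, cut at about 38% in these data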
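System: CHO RD-HGA16 cells carrying human TAAR1 plus Gα16; Incubation: 17-24 h seeding, 75 min 37 °C dye, 30 min RT; Measured by: Fluo-8 fluorescence, 5 s baseline then 140 s kinetic read; Control set: DMSO and PEA EC100; Replication: single well for each compound.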
GPR7 antag: GPR7 receptor antagonists, primary screen, cell-based, fluorescence, single concentration | GPR7-expressing cells, fluorescence antagonist assay | Neuropeptides B/W receptor type 1 (Homo sapiens), P48145 | 290,000 tested, 1.1% active | inhibition, % at 4.4 µM; in the data active = inhibition above about 16%, passing the limit was not always enough;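 also: cells stimulated with the agonist NPW; 0% = agonist with vehicle and 100% = vehicle without agonist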
Target sequence (P48145 whole entry, looked up): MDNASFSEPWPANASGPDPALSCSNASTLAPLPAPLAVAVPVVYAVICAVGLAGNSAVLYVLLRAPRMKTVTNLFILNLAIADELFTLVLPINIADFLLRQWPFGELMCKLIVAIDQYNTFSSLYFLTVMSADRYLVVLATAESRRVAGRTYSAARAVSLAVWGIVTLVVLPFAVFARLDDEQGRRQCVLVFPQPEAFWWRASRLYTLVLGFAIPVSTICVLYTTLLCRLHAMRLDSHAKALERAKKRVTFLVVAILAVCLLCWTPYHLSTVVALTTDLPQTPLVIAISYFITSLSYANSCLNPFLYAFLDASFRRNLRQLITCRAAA
TAAR1 nonsel count: nonselective antagonists in TAAR1 counter-screen cells, counter-screen for hTAAR1 antagonist project, cell-based, fluorescence, calcium; AID 651780, 2012; 2,400 tested, 77% active; shares compounds with TAAR1 antagonist; inhibition, % at 3 µM; counterscreen cell line, antagonist mode; in the data active = inhibition above about 22%;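 also: CHO-Ga16 host cells stimulated with ATP at an EC80 level; 0% = agonist EC80 plus vehicle and 100% = vehicle without agonist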
TAAR1 antag conf: human TAAR1 antagonists, retest of hits, confirmation, cell-based, fluorescence. shares compounds with TAAR1 antagonist. TAAR1-expressing cells, fluorescence antagonist read-out. inhibition, % at 3 µM. 2,400 tested, 40% active. AID 651785, 2012; in the data active = inhibition above about 49%;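 also: CHO-Ga16 host cells challenged with agonist PEA near its EC80; 0% = agonist at EC80 plus vehicle and 100% = vehicle with no agonist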
Ga16 nonsel ag: calcium activation in Ga16-expressing cells, counter-screen for TAAR1 antagonist project, cell-based, fluorescence; agonist counterscreen; 2,400 tested, 18% active; AID 651953, 2012; activation, % at 3 µM; shares compounds with TAAR1 antagonist; in the data active = activation above about 12%;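 also: 0% = vehicle wells and 100% = saturating stimulus response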
TAAR1 ag counter: TAAR1 activation by candidate antagonists – cell-based, fluorescence, counter-screen for TAAR1 antagonist project; hTAAR1 cell line, agonist mode; shares compounds with TAAR1 antagonist; AID 651955, 2012; activation, % at 3 µM; 2,400 tested, 2% active; in the data active = activation above about 37%;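 also: CHO cells stably expressing TAAR1 with calcium dye readout; 0% = DMSO vehicle and 100% = full agonist response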
Starred values were filed as active, the others as inactive; · = no result given; ! = a repeat was not active. Compounds with a hit are over-represented: about 3.4% of the library has one in this group of screens.

SMILES	TRPML3 agonist	LANA-H2A inh	TAAR1 antagonist	TRPN1 ag	TAAR1 agonist	GPR7 antag	TAAR1 nonsel count	TAAR1 antag conf	Ga16 nonsel ag	TAAR1 ag counter
COC(=O)c1cn(-c2ccccc2)nc1-c1ccc(OC)cc1	0.6	0.6	-17.9	-0.5	5.8	-3.6	·	·	·	·
CCN=C1SC(C(=O)Nc2ccc(Cl)c(Cl)c2)CC(=O)N1CC (centres undefined)	1.4	3.2	80.3*	2.7	28.1	-4.9	44.2*	65.9*	13.3*	15.1
COc1ccc(OC)c(CN(CC(F)(F)F)S(=O)(=O)c2ccccc2Br)c1	·	·	-1.4	·	1.3	·	·	·	·	·
CC(=O)CCc1ccc(OCC(=O)Nc2cccc(S(=O)(=O)N(C)c3ccccc3)c2)cc1	·	·	74.0*	·	10.3	·	35.5*	52.2*	10.8	8.1
O=C(NCC1(N2CCOCC2)CCCCC1)c1cccc(S(=O)(=O)Nc2ccc(F)cc2)c1	·	-4.6	-22.7	·	18.4	·	·	·	·	·
Cc1ccc(C2c3c(n[nH]c3C)C(=O)N2Cc2ccccc2)cc1 (centres undefined)	·	·	-22.6	·	-2.5	·	·	·	·	·
CCCCN1C(=O)c2ccc(C(=O)Nc3ccc(C)c(S(=O)(=O)N(C)C)c3)cc2C1=O	2.3	-2.2	68.0*	4.9	11.6	3.2	50.4*	53.8*	12.9*	8.7
O=C(Nc1nccs1)c1cc(-c2ccccc2)nc2ccccc12	0.3	0.6	66.0*	1.6	11.9	-3.1	28.3*	54.3*	5.9	2.3
O=C(NCc1ccccc1F)C(c1ccccc1)c1ccccc1	·	-2.7	-6.7	·	6.4	5.3	·	·	·	·
Cc1cc(Br)ccc1NC(=O)c1sc2ncnc(N3CCN(c4ccccn4)CC3)c2c1C	·	0.8	-3.2	·	0.0	7.2	·	·	·	·
COc1ccccc1N1CCN(C(=O)CCCCCn2c(=O)[nH]c3ccsc3c2=O)CC1	0.3	-1.7	56.4*	1.3	11.8	-0.2	27.9*	42.5	7.9	7.1
COc1ccc(-c2coc3c(C(=O)Nc4cccc(C(C)=O)c4)cccc23)c(C)c1	·	·	57.2*	·	0.7	·	30.9*	30.8	0.9	-1.4
O=c1[nH]cnc2nn(C3OC(CO)C(O)C3O)nc12 (centres undefined)	·	·	-36.3	·	1.7	·	·	·	·	·
CCCOc1ccc(C(=O)Nc2cc(S(=O)(=O)N3CCOCC3)ccc2N2CCN(CC)CC2)cc1OC	·	·	-17.0	·	10.3	·	·	·	·	·
O=C(c1cc(-c2cccc3ccccc23)nc2ccccc12)N1CCN(CCO)CC1	·	-1.6	53.9*	·	16.4	·	27.7*	43.5	8.7	9.9
Cc1ccc(S(=O)(=O)N(C)c2ccc(C(=O)NCC(c3ccccc3)N3CCCC3)cc2)cc1 (centres undefined)	·	·	-17.5	·	6.0	·	·	·	·	·
COc1ccc(CN2CCN(C(c3ccc(F)cc3)c3ccc(F)cc3)CC2)c(OC)c1OC	·	-4.8	56.0*	·	2.2	·	19.3	28.9	4.9	11.1
CCN(CC(=O)Nc1ccccc1OC)CC(=O)Nc1c(Cl)ccc(C)c1Cl	0.3	1.9	57.6*	0.6	11.9	-1.4	21.9*	39.7	7.9	8.4

High-throughput results (PubChem)
